# Legend:
# [1] = organism: Mus musculus; test: Tested for biodistribution of compound at 60 min in mice spleen; assay type: ADME, organism-based; conditions: in vivo, 1 h
# How it was run: (§1)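 Male Swiss albino mice, at least five per group, received HPLC-purified 99mTc complex by tail vein. The complex was reconstituted in 50% methanol (0.1 mL, 2-3 μCi). Mice were killed by cardiectomy under light ether at 1-60 min pi. Organs were weighed and γ-counted against a 1% injected-dose standard to give % dose/organ. Blood and muscle were taken as 7% and 43% of body weight.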
# [2] = organism: Mus musculus; test: Tested for biodistribution of compound at 60 min in mice intestine; assay type: ADME, organism-based; conditions: in vivo, 1 h; how it was run: as §1
# [3] = organism: Mus musculus; test: Tested for biodistribution of compound at 5 min in mice lungs; assay type: ADME, organism-based, Lung; conditions: in vivo; how it was run: as §1
# [4] = organism: Mus musculus; test: Tested for biodistribution of compound at 10 min in mice heart; assay type: ADME, organism-based; conditions: in vivo
# How it was run: (§2)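 Male Swiss albino mice, at least five per group, received 0.1 mL (2-3 μCi) of HPLC-purified 99mTc complex reconstituted in 50% methanol by tail vein. They were killed by cardiectomy under light ether anesthesia at set times (1-60 min pi). Organs were weighed and γ-counted against a 1% injected-dose standard to give % dose/organ. Blood and muscle were taken as 7% and 43% of body weight.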
# [5] = organism: Mus musculus; test: Tested for biodistribution of compound at 30 min in mice brain; assay type: ADME, organism-based; conditions: in vivo, 0.5 h; how it was run: as §2
# [6] = organism: Mus musculus; test: Tested for biodistribution of compound at 1 min in mice intestine; assay type: ADME, organism-based; conditions: in vivo; how it was run: as §2
# [7] = organism: Mus musculus; test: Tested for biodistribution of compound at 30 min in mice blood; assay type: ADME, organism-based; conditions: in vivo, 0.5 h; how it was run: as §2
# [8] = organism: Mus musculus; test: Tested for biodistribution of compound at 1 min in mice kidney; assay type: ADME, organism-based; conditions: in vivo; how it was run: as §2
# [9] = organism: Mus musculus; test: Tested for biodistribution of compound at 1 min in mice heart; assay type: ADME, organism-based; conditions: in vivo; how it was run: as §2
# [10] = organism: Mus musculus; test: Tested for biodistribution of compound at 5 min in mice blood; assay type: ADME, organism-based; conditions: in vivo; how it was run: as §1
# [11] = organism: Mus musculus; test: Tested for biodistribution of compound at 30 min in mice heart; assay type: ADME, organism-based; conditions: in vivo, 0.5 h; how it was run: as §2
# [12] = organism: Mus musculus; test: Tested for biodistribution of compound at 10 min in mice iver; assay type: ADME, organism-based, Liver; conditions: in vivo; how it was run: as §2
# [13] = organism: Mus musculus; test: Tested for biodistribution of compound at 5 min in mice heart; assay type: ADME, organism-based; conditions: in vivo; how it was run: as §1
# [14] = organism: Mus musculus; test: Tested for biodistribution of compound at 60 min in mice muscle; assay type: ADME, organism-based, Muscle tissue; conditions: in vivo, 1 h; how it was run: as §1
# [15] = organism: Mus musculus; test: Tested for biodistribution of compound at 10 min in mice brain; assay type: ADME, organism-based; conditions: in vivo; how it was run: as §2
# [16] = organism: Mus musculus; test: Tested for biodistribution of compound at 60 min in mice blood; assay type: ADME, organism-based; conditions: in vivo, 1 h; how it was run: as §1
# [17] = organism: Mus musculus; test: Tested for biodistribution of compound at 1 min in mice spleen; assay type: ADME, organism-based; conditions: in vivo; how it was run: as §2
# [18] = organism: Mus musculus; test: Tested for biodistribution of compound at 1 min in mice stomach; assay type: ADME, organism-based; conditions: in vivo; how it was run: as §2
# [19] = organism: Mus musculus; test: Tested for biodistribution of compound at 10 min in mice stomach; assay type: ADME, organism-based; conditions: in vivo; how it was run: as §2
# [20] = organism: Mus musculus; test: Tested for biodistribution of compound at 10 min in mice muscle; assay type: ADME, organism-based, Muscle tissue; conditions: in vivo; how it was run: as §2
# [21] = organism: Mus musculus; test: Tested for biodistribution of compound at 10 min in mice lungs; assay type: ADME, organism-based, Lung; conditions: in vivo; how it was run: as §2
# [22] = organism: Mus musculus; test: Tested for biodistribution of compound at 60 min in mice lungs; assay type: ADME, organism-based, Lung; conditions: in vivo, 1 h; how it was run: as §1
# [23] = organism: Mus musculus; test: Tested for biodistribution of compound at 30 min in mice kidney; assay type: ADME, organism-based; conditions: in vivo, 0.5 h; how it was run: as §2
# [24] = organism: Mus musculus; test: Tested for biodistribution of compound at 5 min in mice muscle; assay type: ADME, organism-based, Muscle tissue; conditions: in vivo; how it was run: as §1
# [25] = organism: Mus musculus; test: Tested for biodistribution of compound at 60 min in mice stomach; assay type: ADME, organism-based; conditions: in vivo, 1 h; how it was run: as §1
# [26] = organism: Mus musculus; test: Tested for biodistribution of compound at 30 min in mice iver; assay type: ADME, organism-based, Liver; conditions: in vivo, 0.5 h; how it was run: as §2
substance,measurement,setting,value
"[4-methoxythio)phenolato][N,N-bis(2-mercaptoethyl)-2-(ethylthio)ethylamine] oxotechnetium",Dose/organ,[1],0.03%
same,Dose/organ,[2],44.3%
same,Dose/organ,[3],1.52%
same,Dose/organ,[4],0.31%
same,Dose/organ,[5],0.39%
same,Dose/organ,[6],4.14%
same,Dose/organ,[7],0.8%
same,Dose/organ,[8],2.3%
same,Dose/organ,[9],4.02%
same,Dose/organ,[10],1.66%
same,Dose/organ,[11],0.11%
same,Dose/organ,[12],24.79%
same,Dose/organ,[13],0.59%
same,Dose/organ,[14],5.27%
same,Dose/organ,[15],1.57%
same,Dose/organ,[16],0.79%
same,Dose/organ,[17],0.06%
same,Dose/organ,[18],0.35%
same,Dose/organ,[19],1.02%
same,Dose/organ,[20],20.29%
same,Dose/organ,[21],1.05%
same,Dose/organ,[22],0.26%
same,Dose/organ,[23],1.04%
same,Dose/organ,[24],25.57%
same,Dose/organ,[25],1.1%
same,Dose/organ,[26],24.36%
